Results published in ChEMBL document CHEMBL3525985, “Regiospecificity and stereospecificity of human UDP-glucuronosyltransferases in the glucuronidation of estriol, 16-epiestriol, 17-epiestriol, and 13-epiestradiol” (Drug Metab Dispos, 2013).
Each block holds one compound with its values, some of them ahead of it.

How the values were obtained:
Type in all cases: ADME
[1] = biological target: T1, UDP-glucuronosyltransferase 2B17 (Homo sapiens, UniProt O75795); test: Drug metabolism assessed as recombinant human C-terminal His-tagged UGT2B17-mediated 13-epiestradiol-17-glucuronide formation at 200 uM after 15 to 60 mins by HPLC analysis in presence of UDPGA; settings: recombinant enzyme
T1 sequence (O75795 whole entry): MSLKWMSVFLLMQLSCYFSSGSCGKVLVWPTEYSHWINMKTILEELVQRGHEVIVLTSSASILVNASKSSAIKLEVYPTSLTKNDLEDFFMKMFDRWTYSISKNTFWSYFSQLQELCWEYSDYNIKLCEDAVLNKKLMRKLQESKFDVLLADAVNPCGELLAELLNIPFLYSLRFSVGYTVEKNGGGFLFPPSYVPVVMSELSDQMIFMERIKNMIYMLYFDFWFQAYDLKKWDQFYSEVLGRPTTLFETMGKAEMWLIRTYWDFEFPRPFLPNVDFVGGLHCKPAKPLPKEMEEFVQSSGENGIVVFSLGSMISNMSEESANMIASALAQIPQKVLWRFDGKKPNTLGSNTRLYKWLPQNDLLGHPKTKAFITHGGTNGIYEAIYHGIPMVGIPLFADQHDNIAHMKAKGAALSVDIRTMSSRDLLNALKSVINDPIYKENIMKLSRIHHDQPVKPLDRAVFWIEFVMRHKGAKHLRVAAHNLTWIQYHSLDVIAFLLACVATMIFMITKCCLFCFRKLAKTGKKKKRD
Outline: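 Screening at a single substrate concentration of 200 μM, in triplicate. The reaction used 5 or 50 µg of UGT-enriched insect cell membranes in 50 mM phosphate pH 7.4 with 10 mM MgCl₂ and 5 mM UDPGA, 10% final DMSO. Incubation was 15–60 min at 37°C. Perchloric acid stopped the reaction and supernatants were analysed by HPLC. Controls lacked UDPGA. Rates were normalized to relative UGT expression level.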

[2] = biological target: T1, UDP-glucuronosyltransferase 2B17; test: Drug metabolism assessed as recombinant human C-terminal His-tagged UGT2B17-mediated 16-epiestriol-17-glucuronide formation at 5 mg after 5 hrs by NMR spectroscopic analysis in presence of UDPGA
[3] = biological target: T2, UDP-glucuronosyltransferase 1A3 (Homo sapiens, UniProt P35503); test: Drug metabolism assessed as recombinant human C-terminal His-tagged UGT1A3-mediated 16-epiestriol-16-glucuronide formation after 15 to 60 mins by Michaelis-Menten equation analysis in presence of UDPGA; settings: recombinant enzyme
T2 sequence (P35503 whole entry): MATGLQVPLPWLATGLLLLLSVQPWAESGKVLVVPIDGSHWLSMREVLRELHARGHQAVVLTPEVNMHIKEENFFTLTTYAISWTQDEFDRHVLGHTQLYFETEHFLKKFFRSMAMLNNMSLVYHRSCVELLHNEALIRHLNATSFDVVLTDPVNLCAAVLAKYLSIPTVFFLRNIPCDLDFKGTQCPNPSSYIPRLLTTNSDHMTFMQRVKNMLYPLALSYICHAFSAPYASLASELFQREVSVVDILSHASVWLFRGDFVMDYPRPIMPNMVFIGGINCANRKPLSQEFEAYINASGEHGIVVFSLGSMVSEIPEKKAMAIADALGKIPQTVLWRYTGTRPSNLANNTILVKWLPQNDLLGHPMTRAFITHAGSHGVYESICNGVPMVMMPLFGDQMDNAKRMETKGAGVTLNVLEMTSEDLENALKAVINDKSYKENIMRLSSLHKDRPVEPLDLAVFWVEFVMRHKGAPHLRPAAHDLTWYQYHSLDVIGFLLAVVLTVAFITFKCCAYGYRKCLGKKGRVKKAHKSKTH

[4] = biological target: T3, UDP-glucuronosyltransferase 2B15 (Homo sapiens, UniProt P54855); test: Drug metabolism assessed as recombinant human C-terminal […]-mediated estradiol-3-glucuronide/estradiol-17-glucuronide formation at 200 uM after 15 to 60 mins by HPLC analysis in presence of UDPGA; settings: recombinant enzyme
T3 sequence (P54855 whole entry): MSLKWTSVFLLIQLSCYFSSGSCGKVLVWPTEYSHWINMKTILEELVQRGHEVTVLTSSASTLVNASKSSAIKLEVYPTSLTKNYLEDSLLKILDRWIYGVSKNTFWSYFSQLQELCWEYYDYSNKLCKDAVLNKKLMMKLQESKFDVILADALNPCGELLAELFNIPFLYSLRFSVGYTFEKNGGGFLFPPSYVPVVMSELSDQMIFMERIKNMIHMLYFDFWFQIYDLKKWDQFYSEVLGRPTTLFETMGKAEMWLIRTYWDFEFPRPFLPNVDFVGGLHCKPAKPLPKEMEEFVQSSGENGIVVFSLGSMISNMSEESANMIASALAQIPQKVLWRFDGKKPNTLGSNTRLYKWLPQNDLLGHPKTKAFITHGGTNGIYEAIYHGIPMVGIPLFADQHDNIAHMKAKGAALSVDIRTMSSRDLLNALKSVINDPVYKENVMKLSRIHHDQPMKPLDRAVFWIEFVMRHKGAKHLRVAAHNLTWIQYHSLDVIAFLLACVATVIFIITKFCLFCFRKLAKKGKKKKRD

Drug metabolism [1]: metabolite_detected
Structure (SMILES): C[C@@]12CC[C@@H]3c4ccc(O)cc4CC[C@H]3[C@@H]1CC[C@@H]2O

Drug metabolism [2]: metabolite_detected
Drug metabolism [3]: 5 pmol/min/mg
Structure (SMILES): C[C@]12CC[C@@H]3c4ccc(O)cc4CC[C@H]3[C@@H]1C[C@H](O)[C@@H]2O [EPIESTRIOL]

Drug metabolism [4]: metabolite_detected
Structure (SMILES): C[C@]12CC[C@@H]3c4ccc(O)cc4CC[C@H]3[C@@H]1CC[C@@H]2O [ESTRADIOL]
